Data reported in the RNAGym collection of RNA variant scans (doi:10.1126/science.aae0568).
This sample holds only a part of the variants without activity.

B1: tRNA (parent)
chain: GUUCCGUUGGCGUAAUGGUAACGCGUCUCCCUCCUAAGGAGAAGACUGCGGGUUCGAGUCCCGUACGGAACG

Variants of: B1
Assay: yeast fitness relative to wild type (ratio to wild type); higher = fitter; tRNA-Arg(CCU), competitive growth, 37 C, YPD
In short: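 Variants of the tRNA-Arg(CCU) gene were chemically synthesised with a 3% per-site mutation rate across 69 sites and placed at the native genomic locus in Saccharomyces cerevisiae. Six parallel replicates of the pooled strains were competed in YPD at 37°C for 24 hours, and gene amplicons from the start and end populations were read by 100-nucleotide paired-end sequencing. Darwinian fitness relative to wild type was derived from changes in genotype frequencies. Genotypes required ≥ 100 starting reads, and estimates < 0.5 were set to 0.5.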

Variant	yeast fitness
U2C A45C C46U G68C	≤ 0.5
A14U C24U C33A G44C U47C U64G	≤ 0.5
G6A U13G A40U	0.502
C11G G23A C31U C33G C34U A36G	≤ 0.5
A14U A45U A69C	0.539
A20G C24U C33U	≤ 0.5
U28A C29A C46U C55G	≤ 0.5
U28A U47G	0.535
A15G C31U A45U	0.668
A14U A20G C30G A42C A70G	≤ 0.5
U28A G68U	0.762
G6A C24G C31G	0.527
G6C G50C U53C C55U	≤ 0.5
A40C C55U C60G C62A	0.546
A14G G23C C29A	≤ 0.5
C5U C62A	0.649
G10A G25A U47C	≤ 0.5
G17C A21G C27U C33G A42U A57G	≤ 0.5
C29G C34A A37G C60A	≤ 0.5
G18A C24G C49A	≤ 0.5
U2A C33A C34U G56A A69C	≤ 0.5
C4U G52C U59C	≤ 0.5
U7A A20G C31A	≤ 0.5
C31U C62G	0.949

Variant	yeast fitness
U2C G18A C24A U28A U32C	≤ 0.5
A15C C60A C62U	≤ 0.5
U28C A36G G41A A42C	≤ 0.5
U2G A42G C55U	≤ 0.5
A15G C31A U54C	≤ 0.5
C55G C66U	0.585
G9C A20C C31A A57C C66A A69U	0.572
U2A G6C U7C C30A G44A C66A	0.576
C34U A42G	0.712
G10C G63A G68C	≤ 0.5
C4U G12A C62G	0.53
C4U A20G A40U A70G	≤ 0.5
C34U C46A	0.714
U3A G18A C22U A65U	≤ 0.5
A20G A42C C66U	0.625
C11A A15G C49U C66U	≤ 0.5
A14U G52U	0.592
A15U A43U C46G C61A	≤ 0.5
U7C G12A U13C U26C	0.565
C4U A37C C49U C60G	≤ 0.5
C5G U13G A20U A37G G52C G68A	≤ 0.5
C4G C33G G67A	≤ 0.5
U64A A65G G67U	0.709
C4G G18C C33G G41A	≤ 0.5

Variant	yeast fitness
G18C U19G A20G C33A U35C	≤ 0.5
U8A A15C	0.631
C5G A15U G44C G50A U54A	≤ 0.5
C5U U19C C34U A70C	≤ 0.5
G6C C11U A45U	0.559
G23U U28G	0.552
U8C G41A	0.92
G12C A45G A65G	0.548
G6A A15U A20U G38C	≤ 0.5
C5A C24U G67U A69C	0.517
G25C A40U A42C C61A C66U	≤ 0.5
A14U C30A C31G G41C A70U	≤ 0.5
U19C A21G	0.906
A20C G51A	0.815
C49U C62A	0.787
U2C A43G C49A A57U	≤ 0.5
G39C C49G	0.59
C11U U16A A36G A43G C62A	≤ 0.5
U13A C30G U54C	≤ 0.5
A14G A40G A43U G50C A69U	≤ 0.5
C22U C49A	0.682
C4U C29A C61G A70U	0.588
A14U C34G A43U C46A C62U A69C	≤ 0.5
U2G U54C C62G A70U	≤ 0.5

Variant	yeast fitness
U7A A20G C22A A40G G41C	≤ 0.5
G9U A69C	0.909
C11U C24G C62G	≤ 0.5
G23A C30G G67A	0.726
U16C C22G U54C	0.661
G6A G10C C34U C46U	≤ 0.5
C24U U28C G52C C60G	0.524
C29G C49U U53C A57C C60G U64C G68U	≤ 0.5
U3A G39A	0.888
U3C A57G A69U	0.599
U2G G6A U53G U54G C55A	≤ 0.5
C22A C29U G56A C60G	≤ 0.5
C27A G41C A43C	0.504
U7G U32C	0.992
C5A U16A A42C	≤ 0.5
G6A C22G U35C C55G	≤ 0.5
U3C C22A A70C	0.607
C5U C34G A45U U53G A57G	0.672
U3G C49G C60G C62G G63A	≤ 0.5
G9A G44A C55A A57U	≤ 0.5
C5G C22A A42U G48A C62A	≤ 0.5
C24G C61U A69U	0.516
A20G G25C U47A G56C U59C	≤ 0.5
C5G C49G G50A A57C	≤ 0.5

Variant	yeast fitness
G6C U7A C27U	≤ 0.5
U8A G10C G12C C34G G67U	≤ 0.5
C4U U26C	1.04
A15U U35C G41A C60A A65U A69G	0.563
U7A U13A C46G C66U	≤ 0.5
U64C G68U	1.01
C11G C29U C61A A65C	≤ 0.5
C24U C30A C55U	≤ 0.5
C4G G25A C60G C62G	0.57
U3C C24U A42C	0.663
C5U A36C U54A	≤ 0.5
U2A A20U A21C C27U C33A A70C	0.528
G12C C30U C31U	0.611
G39A A43U C46U	0.574
U7C A14G	0.86
A21U C31G C33G C60A	0.543
C27U C46A	0.942
A43U A45U A57C C66U	≤ 0.5
C30G G67C	0.637
G12A A65G A69C	0.556
U16A U19G C33U A40C G41A A43C C60U C61G	≤ 0.5
U16C C22U G68C	≤ 0.5
U3C C27G C33A G51A	≤ 0.5
G6C U13G G18A U54C C55A	≤ 0.5

Variant	yeast fitness
C4G G23A C29G A37C C61G	≤ 0.5
C22G U53G	0.503
C11A C31A C66G A69U	≤ 0.5
C11U A42G C49A A57C	0.51
C5G U8A G52C U53A	≤ 0.5
G6A U35G C55A	0.643
A36U A43G C46A G48C A70C	≤ 0.5
U3A U16C	0.824
G23C C24G	0.783
U16A G17A C22G C49U C61U G68C	≤ 0.5
G9A U54G	0.552
C29G C33U U47A C61U A69C	≤ 0.5
C24A U28C A57U	≤ 0.5
U28A C31U C34U	≤ 0.5
A36G A42U	0.902
U8A G17A U26C C29G U35A A42G A69U	≤ 0.5
A21U C27A	0.583
C11U A20G C34G A40C G51C	≤ 0.5
C27U A36U G44A	≤ 0.5
A43C A69U A70C	1.03
U16A U19A A45G	0.652
C5G A42G C60G C61G	0.669
U13A U54A	0.622
C34G A37C G63A	≤ 0.5

Variant	yeast fitness
A45C G68U	0.739
C24G A42G A65G	≤ 0.5
C4A C24A G67A	≤ 0.5
G17C C24G C34U C66U	0.548
C31G C62U A65G	0.71
C4U A36G G39A G67A	≤ 0.5
C4G C46U G67C	0.597
A15U C22A	0.738
A14C A36U G68A	≤ 0.5
C5U G48U A70C	0.707
C31G A45U C55U C62U	0.564
C33U C46U	0.708
C11A C30G G48C	≤ 0.5
C11U U13C C30U	0.769
G17A C49A	0.677
U3C C31G G67U	≤ 0.5
A15U U54G	0.539
C31U G58A U59A	0.672
G25A U35C	0.942
A40C A42G G56C	0.588
A21G G39A G63A A70G	0.619
G6A C33U A43G	≤ 0.5
C11U A15G G48C	0.511
